Rows were chosen to be rich in hits. Some 1.7% of all compounds tested hit in one or more screens of this group.
Rpn11 inh = Rpn11 (human) deubiquitinase inhibition. actives 0.59% (n = 360,000). O00487. inhibition, % at 20 µM. human 26S proteasome, Ub4-pepOG fluorescence polarization; 20S core pre-blocked with epoxomicin;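 active = inhibition at 20 µM, scaled to each plate's controls, above about 33%, limit read from the data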
PLC-beta3 inh = blocks human PLC-beta3 enzyme activity; Purified PLC-beta3, fluorogenic substrate, fluorescence; inhibition, % at 12.2 µM; actives 0.18% (n = 370,000); AID 720704; Q01970; in the data active = inhibition above about 11%;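 note: 0% = median of compound wells on plate and 100% = full blocker control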
PLCg1 inh = inhibitors of human phospholipase C gamma1; actives 0.84% (n = 370,000); purified PLC-gamma1, fluorogenic substrate, fluorescence; P19174; AID 720700; inhibition, % at 12.2 µM
Target sequence (P19174 whole entry, looked up): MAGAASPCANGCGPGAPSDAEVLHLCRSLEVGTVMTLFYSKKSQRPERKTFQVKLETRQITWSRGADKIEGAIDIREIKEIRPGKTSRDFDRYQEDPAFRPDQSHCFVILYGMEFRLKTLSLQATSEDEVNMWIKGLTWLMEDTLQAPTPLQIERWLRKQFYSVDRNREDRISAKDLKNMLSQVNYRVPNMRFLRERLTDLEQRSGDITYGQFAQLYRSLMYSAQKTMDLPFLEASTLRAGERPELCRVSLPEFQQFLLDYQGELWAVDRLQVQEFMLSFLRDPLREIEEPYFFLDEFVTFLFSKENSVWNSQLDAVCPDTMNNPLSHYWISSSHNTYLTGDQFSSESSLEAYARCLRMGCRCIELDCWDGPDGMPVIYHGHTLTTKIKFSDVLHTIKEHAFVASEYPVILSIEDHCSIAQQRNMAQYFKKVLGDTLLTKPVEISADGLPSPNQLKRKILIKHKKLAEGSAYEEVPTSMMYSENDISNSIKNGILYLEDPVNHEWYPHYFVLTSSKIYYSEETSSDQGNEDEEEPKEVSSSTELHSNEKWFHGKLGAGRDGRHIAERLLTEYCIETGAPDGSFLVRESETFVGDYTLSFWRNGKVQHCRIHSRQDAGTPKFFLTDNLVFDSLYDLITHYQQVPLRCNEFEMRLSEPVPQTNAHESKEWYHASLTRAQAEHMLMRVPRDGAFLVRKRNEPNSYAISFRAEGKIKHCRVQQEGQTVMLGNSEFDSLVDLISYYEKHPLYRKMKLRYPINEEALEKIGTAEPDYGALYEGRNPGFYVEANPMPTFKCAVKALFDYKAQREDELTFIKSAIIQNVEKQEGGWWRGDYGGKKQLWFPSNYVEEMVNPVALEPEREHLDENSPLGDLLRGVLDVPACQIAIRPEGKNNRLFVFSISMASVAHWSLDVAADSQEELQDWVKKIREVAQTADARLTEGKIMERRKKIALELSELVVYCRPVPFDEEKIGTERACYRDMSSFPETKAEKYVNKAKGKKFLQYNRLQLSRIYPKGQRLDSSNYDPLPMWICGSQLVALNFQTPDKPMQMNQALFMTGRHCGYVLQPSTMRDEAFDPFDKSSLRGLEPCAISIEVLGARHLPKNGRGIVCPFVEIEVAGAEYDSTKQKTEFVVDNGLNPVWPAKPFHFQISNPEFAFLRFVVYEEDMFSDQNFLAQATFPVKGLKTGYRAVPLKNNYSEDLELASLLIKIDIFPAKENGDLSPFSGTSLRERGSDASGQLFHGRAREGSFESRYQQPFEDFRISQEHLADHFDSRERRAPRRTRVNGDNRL
UCH37 DUB inh = blocks the human deubiquitinase UCH37; inhibition, % (no concentration beside the values); purified proteasome/UCH37, Ub-AMC cleavage fluorescence; Q9Y5K5; actives 0.33% (n = 330,000);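 active = mean inhibition over replicate wells above about 20%, limit read from the data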;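 note: 0% = compound-free wells with enzyme and 100% = wells lacking proteasome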
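assay system = human UCH37 enzyme supplied as purified proteasome complex | amount = proteasome at 0.15 nM in the dispensed enzyme solution | schedule = 30 min compound-proteasome preincubation then 25 min substrate reaction, room temperature | measured by = fluorescence, ex 355 nm, em 460 nm | benchmarks = no-proteasome wells (full inhibition) and compound-free wells (no inhibition)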
PLCg1 ctr = PLC-gamma1 inhibition, counter-screen for PLC-beta3 hits. shares compounds with PLCg1 inh. purified PLC-gamma1, fluorogenic substrate, fluorescence. inhibition, % at 12.3 µM. actives 3.1% (n = 3,300). AID 743258
PLCbeta3 conf = human PLC-beta3 inhibition, confirmation; shares compounds with PLCg1 inh; purified PLC-beta3, fluorogenic substrate fluorescence; inhibition, % at 12.3 µM; actives 1% (n = 3,300); in the data active = inhibition above about 11%
An asterisk follows results filed as active; · = no result shown. Cut-off read from the data, not from the text of the source, unless noted: active = inhibition above about 9.5%; inactive = the rest.

SMILES | Rpn11 inh | PLC-beta3 inh | PLCg1 inh | UCH37 DUB inh | PLCg1 ctr | PLCbeta3 conf
Cc1ccc(C(=O)OCC(=O)NCc2ccccc2)s1 | -2 | 1 | 3 | · | · | ·
O=C(NN=Cc1ccc2ccccc2c1)c1ccc(COc2ccc3c(c2)CCC3)o1 | · | · | · | -35 | · | ·
C[C@H]1CN([C@@H](C)CO)C(=O)c2cccc(NC(=O)Nc3ccc(C(F)(F)F)cc3)c2O[C@H]1CN(C)C | 3 | 4 | 1 | 0 | · | ·
CCCNC(=O)c1cccc(Cn2nc(C)c(Br)c2C)c1 | -5 | 8 | 12* | 5 | -2 | 0
O=C(NCC1CC1)c1csc(COCCO)n1 | -3 | 13* | 6 | · | 0 | -7
CC(C)(C)OC(=O)N1CCN(C(=O)c2[nH]cnc2C(=O)N[C@@H](Cc2ccccc2)C(=O)OCc2ccccc2)CC1 | -5 | -1 | 1 | 4 | · | ·
Cc1c(C(=O)N2CCCCC2)nnn1-c1nonc1N | 4 | 2 | 19* | 7 | -7 | -3
CCCC(=O)NNC(=O)CCC(=O)Nc1ccccc1Cl | 1 | 0 | 10* | 0 | -4 | -2
CCn1c(SCC(=O)Nc2ccc(C(C)=O)cc2)nc2nc3c(cc2c1=O)CCCC3 | 10 | -1 | 9.7* | 1 | 7 | 5
O=C(C[C@@H]1C/C=C\CCC(=O)OC[C@@H]2CCCN2C1=O)N[C@@H](CO)Cc1ccccc1 | 1 | 12* | 13* | 1 | 6 | 1
O=C(OCc1ccccc1F)c1cc([N+](=O)[O-])ccc1N1CCOCC1 | 4 | -4 | 1 | · | · | ·
CC1(C)Cc2c(sc(NC(=O)Cc3ccccc3)c2C#N)C(C)(C)N1 | -4 | 2 | -1 | · | · | ·
CC(C)OC(=O)CSc1nnc(CNc2cccc(Cl)c2)n1C | -8 | 3 | 10* | 0 | -7 | -3
O=C(CC1C[C@H](C(=O)N2CCCCC2)[C@@]2(CCc3ccccc3)c3[nH]c4ccccc4c3CCN2C1=O)NCc1ccco1 (stereo partly drawn) | 6 | 0 | 0 | 3 | · | ·
C/C(=N/NC(=O)c1ccccc1)c1ccc(NC(=O)C(F)(F)F)cc1 | -1 | 11* | 8 | · | -4 | -1
O=C(CON=Cc1ccc2c(c1)OCO2)Nc1cccc(Br)c1 | · | · | · | 3 | · | ·
N=C1/C(=C/c2cccn2-c2ccc([N+](=O)[O-])cc2)C(=O)N=C2SC=CN12 | -3 | -1 | -2 | 4 | · | ·
NS(=O)(=O)c1ccc(-c2ccc(/C=C3\SC(=S)N(C4CCS(=O)(=O)C4)C3=O)o2)cc1 (stereo not drawn) | · | -31 | -16 | · | · | ·
CCOc1ccccc1N(CC(=O)NCCOC)C(=O)CCC(=O)Nc1ccccn1 | 1 | 3 | -1 | 0 | · | ·
COC(=O)c1cc(NC(=O)c2cccc(C(F)(F)F)c2)c(=O)oc1CC=NOCc1cccc(Cl)c1Cl | · | · | · | 3 | · | ·
Cc1ccc(Cn2cc(CN3CC(N4CCCCC4)CS3(=O)=O)nn2)cc1 (stereo not drawn) | · | 2 | 3 | · | · | ·
CCn1c(SCC(=O)NN=Cc2ccccc2OCC(=O)O)nnc1-c1ccc(OC)cc1 | · | · | · | 3 | · | ·
Cc1cccc(C(=O)NNC(=O)C2CCN(C(=O)OC(C)(C)C)CC2)c1 | -2 | 2 | 9.8* | 0 | -9 | -4
Nc1ccc(C(=O)NN=Cc2cn(Cc3ccccc3F)c3ccccc23)cc1 | · | · | · | -4 | · | ·
Cc1ccc(C(=O)NC(=S)Nc2ccc(CN3CCOCC3)cc2)cc1 | 2 | -2 | 10* | 4 | -7 | -3
SMILES | Rpn11 inh | PLC-beta3 inh | PLCg1 inh | UCH37 DUB inh | PLCg1 ctr | PLCbeta3 conf
CC(=NNS(=O)(=O)c1ccc(C)cc1)c1ccc(Br)s1 | · | · | · | 3 | · | ·
O=C(O)c1cccc(NC(=S)NN=Cc2ccccc2OCc2ccc(Br)cc2)c1 | · | · | · | 12 | · | ·
O=C(NCC(c1ccccc1)c1ccccc1)[C@H](Cc1c[nH]c2ccccc12)NC1(C(=O)NC2CCCCC2)CCC1 | · | 7 | 10* | · | -3 | -1
COc1ccc(C(=O)Nc2cccc(C(C)=NNC(=O)c3ccc([N+](=O)[O-])cc3)c2)cc1OC | · | · | · | 1 | · | ·
CCCCCC=NNC(=O)c1[nH]c2ccc([N+](=O)[O-])cc2c1C | · | · | · | 1 | · | ·
COc1cccc(S(=O)(=O)Nc2ccc3c(c2)OCCO3)c1 | 4 | -3 | 9.6* | 4 | -3 | -1
O=C(NNC(=O)c1cccc2ccccc12)c1ccc(F)cc1 | -1 | 17* | 4 | 3 | 5 | 3
O=C(Cn1nc(CNc2ccc(Cl)cc2)[n+]2c1CCCCC2)c1ccccc1 | -2 | 7 | 7 | 7 | · | ·
CC(=O)Nc1cccc(-c2ccnc3c2CC(C(=O)NCC2CCOCC2)O3)c1 (stereo not drawn) | -9 | 13* | 12* | · | -1 | 3
COc1cc(C=NNc2nc(C)cc(=O)[nH]2)ccc1OC(=O)c1cccnc1 | · | · | · | 4 | · | ·
CN1CCN(C(c2ccccc2)c2nnnn2C(C)(C)C)CC1 (stereo not drawn) | · | 5 | 12* | · | -1 | -7
COc1ccc(-c2cc(C3CCN(Cc4ccc([N+](=O)[O-])cc4)CC3)[nH]n2)cc1 | 4 | -4 | -2 | 2 | · | ·
COc1ccc(CC2(CO)CCN(Cc3nc(C(C)C)cs3)CC2)cc1 | -4 | 7 | 13* | -1 | -6 | -1
COc1ccc(CNC(=O)C[C@H]2C(=O)N(Cc3ccc(OC)cc3)C[C@@H]2Cc2ccccc2)cc1 | -6 | 5 | 11* | 2 | 6 | 7
O=[N+]([O-])c1cccc(-c2ccc(C=NNc3nc(N4CCCCC4)nc(N4CCCCC4)n3)o2)c1 | · | · | · | 8 | · | ·
COc1cc(C(=O)NCCN2C(=O)S/C(=C\c3cccs3)C2=O)cc(OC)c1OC | -4 | 1 | 10* | 8 | 1 | 2
CC1(c2ccccc2Cl)NC(=O)N(CC(=O)Nc2cccnc2Cl)C1=O (stereo not drawn) | 6 | -2 | 2 | 2 | · | ·
CC(C)N1CCN(c2ccc(OCC3COC(Cn4cncn4)(c4ccc(Cl)cc4Cl)O3)cc2)CC1 (stereo not drawn) | 3 | 9 | 9.8* | · | 2 | 0
COC(=O)C1CCN(C2=C(NS(=O)(=O)c3ccc(Cl)cc3)C(=O)c3ccccc3C2=O)CC1 | 0 | -7 | 3 | 4 | · | ·
CCCC(C)C(=O)Nc1cccc(NC(C)=O)c1 (stereo not drawn) | 3 | 8 | 12* | 4 | -6 | -3
Cc1cccc(C)c1OCC(=O)NN=Cc1ccc2c(c1)OCO2 | · | · | · | 0 | · | ·
CCN(CC)C(=O)c1nc[nH]c1C(=O)N(CC)CC | -2 | 7 | 14* | 3 | 0 | 0
COCC(C)n1c(SCc2nc(N)nc(Nc3ccccc3C)n2)nc2ccccc2c1=O (stereo not drawn) | 2 | -2 | 11* | 7 | -7 | -2
Cn1c(C=Nn2cnnc2)nc2ccccc21 | · | · | · | -210 | · | ·
O=C(NC(=NO)c1ccccc1)Nc1ccc(Cl)cc1 | · | · | · | 1 | · | ·
CC1CCCN(c2nc3c(c(=O)n(C)c(=O)n3C)n2CCSc2nc3ccccc3o2)C1 (stereo not drawn) | 5 | 0 | 10* | 2 | -4 | -1
Cn1c(=O)[nH]c(=O)c2c1nc(N1CCOCC1)n2CCN1CCOCC1 | 3 | 1 | 2 | -5 | · | ·

Screens (PubChem)
